Most compounds without a hit are left out; they make up all but 0.77% or so of the library.
mIAP act: increases mouse intestinal alkaline phosphatase activity; muIAP, CDP-Star luminescence, 30 min; active compounds read high; 1 = vehicle-only enzyme signal, 0 = enzyme-free wells; activation factor at 10 µM; 330,000 tested, 0.24% active; AID 2805;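 active means activation factor of at least 2 at 20 µM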
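Assay system: mouse IAP enzyme; Reagent: CDP-Star chemiluminescent phosphatase substrate; Compound: DMSO-dissolved test compounds; Incubation: 30 min, room temperature; Technique: luminescence from enzymatic CDP-Star hydrolysis; Controls: DMSO-only wells and no-enzyme negative control.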
mIAP block: blocks mouse intestinal alkaline phosphatase | AID 2806 | 330,000 tested, 0.2% active | purified mouse IAP, CDP-Star luminescence, 30 min | inhibition, % at 10 µM;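 active means inhibition of at least 40% at 10 µM in the primary screen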
hIAP activ: increases human intestinal alkaline phosphatase activity | 330,000 tested, 0.16% active | purified human IAP, CDP-Star luminescence, 30 min; active compounds read high; 1 = vehicle-only enzyme, 0 = enzyme-free background | P09923 | activation factor at 10 µM | AID 2524;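 active means activation factor of the enzyme at least 2-fold when tested at 20 µM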
Target sequence (P09923 whole entry, looked up): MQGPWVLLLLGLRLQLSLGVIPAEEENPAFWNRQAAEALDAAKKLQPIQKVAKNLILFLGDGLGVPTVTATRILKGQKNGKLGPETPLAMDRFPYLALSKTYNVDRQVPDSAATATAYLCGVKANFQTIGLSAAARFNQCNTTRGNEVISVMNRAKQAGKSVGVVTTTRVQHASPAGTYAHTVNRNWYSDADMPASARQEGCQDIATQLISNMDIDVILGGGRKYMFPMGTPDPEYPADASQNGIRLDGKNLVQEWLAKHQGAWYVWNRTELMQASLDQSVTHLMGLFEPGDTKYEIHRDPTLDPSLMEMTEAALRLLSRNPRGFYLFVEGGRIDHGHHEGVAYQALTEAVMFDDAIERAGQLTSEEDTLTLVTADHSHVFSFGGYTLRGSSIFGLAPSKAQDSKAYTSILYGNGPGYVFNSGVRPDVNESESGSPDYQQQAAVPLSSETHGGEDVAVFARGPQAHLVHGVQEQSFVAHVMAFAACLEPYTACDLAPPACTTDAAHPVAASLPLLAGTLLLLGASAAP
bIAP act: intestinal alkaline phosphatase (bovine) activation; purified bovine IAP, CDP-star luminescence, 30 min; active compounds read high; fold of DMSO-control signal, blank-subtracted; activation factor at 20 µM; 200,000 tested, 0.17% active; AID 1016;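 active means activation factor of 2 or more at 20 µM, a signal rise over negative controls twice the positive control's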
bIAP inhibitor: blocks bovine intestinal alkaline phosphatase activity | 190,000 tested, under 10 active | inhibition, % at 20 µM | purified bovine IAP, CDP-star luminescence, 30 min;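 active means over 50% inhibition of intestinal alkaline phosphatase at 20 µM in the single-dose screen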
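Incubation: 30 min reaction at room temperature / Material: purified bovine intestinal alkaline phosphatase (IAP) enzyme / Input: enzyme at 1/65,000,000 dilution / Dosing: 20 µM single dose / Signal: CDP-star luminescence signal / Reagent: CDP-star chemiluminescent phosphatase substrate, 30 µM final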
hIAP block: blocks human intestinal alkaline phosphatase; inhibition, % at 10 µM; purified IAP, CDP-Star luminescence, 30 min; 330,000 tested, 0.12% active; P09923;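 active means inhibition reaching a set limit with compound at 10 µM in the primary screen, cut at about 35% in these data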
hIAP act conf: human IAP activation confirmation; AID 434926; 880 tested, 10% active; purified IAP, CDP-Star luminescence, 30 min; active compounds read low; shares compounds with hIAP activ; activation (%Activity, negative = activation), % at 8.3 µM;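 active means at least twofold enzyme activation in any of six single-dose repeats, which the averaged readout prints as negative percent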
Numbers stand for hits; - = inactive; . = not tested or not shown.

SMILES | mIAP act | mIAP block | hIAP activ | bIAP act | bIAP inhibitor | hIAP block | hIAP act conf
O=C(NNC(=S)NCc1ccco1)c1ccccc1Br | - | - | 2.3 | . | . | - | -
CC(/C=N/NC(=O)CCn1nnc2ccccc21)=C\c1ccccc1 | - | - | - | - | - | 35 | -89
O=C(NC1CCN(C(=O)Nc2cccc(Cl)c2)CC1)c1ccccc1 | - | - | - | . | . | - | .
CC1CCN(c2ccc(NC(=O)c3ccccc3[N+](=O)[O-])cc2)CC1 | - | - | - | - | - | - | .
COc1ccc(CN2CCC(n3nccc3NC(=O)CCc3ccccc3)CC2)c(C)c1C | 2.1 | - | 2.3 | . | . | - | -
Cc1c(C(=O)N/N=C/c2c(O)ccc3ccccc23)nnn1-c1nonc1N | - | - | 2.05 | . | . | - | -86.1
O=C(CSc1nnc(NC(=O)c2ccc(S(=O)(=O)N3CCOCC3)cc2)s1)Nc1ccccc1C(F)(F)F | - | - | - | - | - | 87 | -
COc1cc(/C=C2\C(=O)N(c3ccc(NC(C)=O)cc3)N=C2c2ccccc2)ccc1O | - | - | - | - | - | 36.8 | -
Fc1ccccc1NC(=S)NCc1ccc(Cl)cc1 | - | - | - | . | . | - | .
Cc1cccc(NC(=O)CSc2n[nH]c(-c3ccncc3)n2)c1C | - | - | - | . | . | - | .
C[C@@H]1O[C@@H](Oc2c(-c3ccc(O)c(O)c3)oc3cc(O)cc(O)c3c2=O)[C@H](O)[C@H](O)[C@H]1O | - | - | - | . | . | 35.6 | -
O=C(NNC(=O)c1ccccc1Br)c1cnccn1 | - | - | - | . | . | - | .
CN(C)NC(=S)Nc1cccc(C(F)(F)F)c1 | - | - | - | . | . | - | .
Cc1cccc(-n2cnc(C(=O)NNC(=S)Nc3ccc(Cl)cc3)c2)n1 | - | - | 2.02 | - | - | - | -
COC(=O)c1ccc(N2NC(=O)/C(=C/c3cc(OC)c(O)c(OC)c3)C2=O)cc1 | - | - | - | . | . | 37 | -
O=C(NN1C(=O)/C(=C/C=C/c2ccccc2)SC1=S)c1ccncc1 | - | - | - | - | - | - | .
O=C(O)c1ccccc1C(=O)Nc1cc(-c2ccccc2)[nH]n1 | - | - | - | . | . | 38.6 | -
O=C(Nc1cccc(Cl)c1)N1CCN(C2c3ccccc3-c3ccccc32)CC1 | 2.09 | - | - | . | . | - | .
O=C(Cc1ccccc1)NNC(=S)Nc1ccc(Cl)cc1 | - | - | 2.1 | - | - | - | -
CCOc1cccc2sc(Nc3nc4ccc(NC(C)=O)cc4s3)nc12 | - | - | 2.1 | - | - | - | -
Cc1ccc(C)c(OCCC(=O)Nc2cc(S(=O)(=O)N3CCCCC3)ccc2C)c1 | - | - | - | . | . | - | .
COc1ccc(NC(=O)Nc2cccc3c2O[C@H](CN(C)S(=O)(=O)c2c(C)noc2C)[C@@H](C)CN([C@H](C)CO)C3=O)cc1 | - | - | - | . | . | - | .
Cc1ccc(C(C(=O)NCc2ccc(F)cc2)N(Cc2ccco2)C(=O)c2snc(C(N)=O)c2N)o1 (centres undefined) | - | - | - | . | . | - | .
CC1CCCCC1NC(=O)COC(=O)c1ccccc1NC(=O)c1ccco1 (centres undefined) | - | - | - | - | - | 82 | -
NS(=O)(=O)c1ccc(NC(=O)c2cccc(N3C(=O)c4ccccc4C3=O)c2)cc1 | - | - | - | . | . | - | .
SMILES | mIAP act | mIAP block | hIAP activ | bIAP act | bIAP inhibitor | hIAP block | hIAP act conf
COc1ccc(S(=O)(=O)Nc2cccc(-c3ccc4nncn4n3)c2)c(OC)c1 | - | - | - | . | . | - | .
O=C(NNc1ncnc2c1cnn2-c1ccc(F)cc1)c1ccco1 | - | - | 2.6 | . | . | - | -47
CC[n+]1c(/C=C/c2c[nH]c3ccccc23)ccc2cc(C)ccc21 | - | - | - | - | - | 36.4 | -85.7
COc1ccc(NC(=O)CN(c2cc(C)cc(C)c2)S(=O)(=O)c2c(C)noc2C)cc1OC | 2.1 | - | - | - | - | - | .
CN(C(=O)c1ccncc1)c1ccccc1 | - | - | - | . | . | - | .
COc1ccc(CCNC(=O)c2nn(C)cc2Cl)cc1 | - | - | - | - | - | - | .
CCn1ncc(/C=N/NC(=O)c2ccc3c(c2)OCO3)c1C | - | - | - | - | - | - | .
CCOc1ccc(N2CC(C(=O)N3CCCCCC3)CC2=O)cc1 (centres undefined) | - | - | - | . | . | - | .

High-throughput results deposited in PubChem BioAssay by Sanford-Burnham Center for Chemical Genomics.
